# Residues, ends and D or L forms follow the SMILES beside them.
# Assays:
# [1] = Cytotoxicity against human Hep3B cells after 3 days by MTT assay; type: functional, cell-based, Hep 3B2; conditions: 72 h
# Method in brief: (§1)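 Freshly trypsinized cells were seeded at 5000-10 000 per well, with compounds added from a DMSO-diluted stock. After 3 days of culture, attached cells were incubated with MTT (0.5 mg/mL) for 1 h and then solubilized in DMSO. Absorbance was read at 550 nm. IC50 is the concentration that reduced cell growth by 50%.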
# [2] = system: MCF7; assay: Cytotoxicity against human MCF7 cells after 3 days by MTT assay; type: functional, cell-based; conditions: MCF7, 72 h; method in brief: as §1
# [3] = system: MDA-MB-231; assay: Cytotoxicity against human MDA-MB-231 cells after 3 days by MTT assay; type: functional, cell-based; conditions: MDA-MB-231, 72 h; method in brief: as §1
# [4] = system: HepG2; assay: Cytotoxicity against human HepG2 cells after 3 days by MTT assay; type: functional, cell-based; conditions: HepG2, 72 h
# Method in brief: (§2)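 Freshly trypsinized cells were seeded at 5000-10 000 per well, with compounds added from a DMSO-diluted stock. After 3 days of culture, attached cells were incubated with MTT (0.5 mg/mL) for 1 h and then solubilized in DMSO. Absorbance was read at 550 nm.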
# [5] = system: A549; assay: Cytotoxicity against human A549 cells after 3 days by MTT assay; type: functional, cell-based; conditions: A549, 72 h; method in brief: as §2
Compound,IC50 [1] [µg/mL],IC50 [2] [µg/mL],IC50 [3] [µg/mL],IC50 [4] [µg/mL],IC50 [5] [µg/mL]
COc1cccc2c1C(=O)c1c(O)c3c(c(O)c1C2=O)C[C@@](O)(C(=O)CO)C[C@@H]3O[C@H]1C[C@H](N)[C@H](O)[C@H](C)O1 [DOXORUBICIN],0.31,1.21,0.73,–,–
COC(=O)c1ccc(OC)cc1NC(=O)c1ccccc1O [4-METHOXYDIANTHRAMIDE B],16,> 20,> 20,4.08,> 20
CC[C@H](C)[C@@H]1NC(=O)[C@@H]2CCCN2C(=O)CNC(=O)[C@H](C(C)C)NC(=O)[C@H](Cc2ccccc2)NC(=O)[C@H](CO)NC1=O (cyclo(FVGPIS)),> 20,> 20,> 20,2.37,> 20
CC[C@H](C)[C@@H]1NC(=O)[C@@H]2CCCN2C(=O)[C@@H]2CCCN2C(=O)[C@H](CC(C)C)NC(=O)[C@H](CO)NC(=O)CNC(=O)[C@H](Cc2ccccc2)NC1=O (cyclo(FGSLPPI)),> 20,> 20,> 20,> 20,> 20
CC[C@H](C)[C@@H]1NC(=O)[C@H](C(C)C)NC(=O)[C@H](Cc2ccc(O)cc2)NC(=O)[C@H](Cc2ccccc2)NC(=O)[C@@H]2CCCN2C(=O)CNC1=O (cyclo(FYVIGP)),> 20,> 20,> 20,17.2,> 20
